Measured values from ChEMBL document CHEMBL3872212, “Synthesis, antimicrobial activity and advances in structure-activity relationships (SARs) of novel tri-substituted thiazole derivatives” (2016).
≈ marks a conversion by molar mass, not a printed value.

Columns and labels:
Assay type in all cases: functional
[1] = tested on: Aspergillus flavus; test: Fungicidal activity against Aspergillus flavus MTCC 1884 measured after 2 days by broth dilution method
Outline: (§1)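 MBC/MFC is found by further steps carried out once the MIC has been determined.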

[2] = tested on: Bacillus spizizenii; test: Bactericidal activity against Bacillus subtilis ATCC 6633 measured after 24 hrs by broth dilution method; outline: as §1
[3] = tested on: Bacillus spizizenii; test: Antibacterial activity against Bacillus subtilis ATCC 6633 at 200 ug/mL measured after 24 hrs by filter paper disc method; settings: ATCC 6633, 24 h, read-out: DIZ
[4] = tested on: Aspergillus flavus; test: Antifungal activity against Aspergillus flavus MTCC 1884 at 200 ug/mL incubated at 4 degC for 24 hrs followed by subsequent incubation at 37.5 degC for 3 days by poisoned food method; settings: read-out: DIZ
[5] = tested on: Escherichia coli; test: Antibacterial activity against Escherichia coli ATCC 8739 at 200 ug/mL measured after 24 hrs by filter paper disc method; settings: ATCC 8739, 24 h, read-out: DIZ
[6] = tested on: Aspergillus niger; test: Fungicidal activity against Aspergillus niger MTCC 1881 measured after 2 days by broth dilution method; outline: as §1
[7] = tested on: Staphylococcus aureus; test: Antibacterial activity against Staphylococcus aureus ATCC 19433 measured after 24 hrs by broth dilution method
Outline: (§2)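 MIC is the lowest concentration that arrests growth of the organism.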

[8] = tested on: Proteus vulgaris; test: Antibacterial activity against Proteus vulgaris […] measured after 24 hrs by broth dilution method; outline: as §2
[9] = tested on: Aspergillus niger; test: Antifungal activity against Aspergillus niger MTCC 1881 measured after 2 days by broth dilution method; outline: as §2
[10] = tested on: Escherichia coli; test: Bactericidal activity against Escherichia coli ATCC 8739 measured after 24 hrs by broth dilution method; outline: as §1
[11] = tested on: Proteus vulgaris; test: Antibacterial activity against Proteus vulgaris […] at 200 ug/mL measured after 24 hrs by filter paper disc method; settings: read-out: DIZ
[12] = tested on: Staphylococcus aureus; test: Antibacterial activity against Staphylococcus aureus ATCC 19433 at 200 ug/mL measured after 24 hrs by filter paper disc method; settings: ATCC 19433, 24 h, read-out: DIZ
[13] = tested on: Escherichia coli; test: Antibacterial activity against Escherichia coli ATCC 8739 measured after 24 hrs by broth dilution method; outline: as §2
[14] = tested on: Staphylococcus aureus; test: Bactericidal activity against Staphylococcus aureus ATCC 19433 measured after 24 hrs by broth dilution method; outline: as §1
[15] = tested on: Proteus vulgaris; test: Bactericidal activity against Proteus vulgaris […] measured after 24 hrs by broth dilution method; outline: as §1
[16] = tested on: Aspergillus niger; test: Antifungal activity against Aspergillus niger MTCC 1881 at 200 ug/mL incubated at 4 degC for 24 hrs followed by subsequent incubation at 37.5 degC for 3 days by poisoned food method; settings: read-out: DIZ
[17] = tested on: Aspergillus flavus; test: Antifungal activity against Aspergillus flavus MTCC 1884 measured after 2 days by broth dilution method; outline: as §2
[18] = tested on: Escherichia coli; test: Ratio of MBC to MIC for Escherichia coli ATCC 8739
[19] = tested on: Bacillus spizizenii; test: Antibacterial activity against Bacillus subtilis ATCC 6633 measured after 24 hrs by broth dilution method; outline: as §2
[20] = tested on: Aspergillus flavus; test: Ratio of MFC to MIC for Aspergillus flavus MTCC 1884
[21] = tested on: Proteus vulgaris; test: Ratio of MBC to MIC for Proteus vulgaris […]
[22] = tested on: Staphylococcus aureus; test: Ratio of MBC to MIC for Staphylococcus aureus ATCC 19433
[23] = tested on: Aspergillus niger; test: Ratio of MFC to MIC for Aspergillus niger MTCC 1881
[24] = tested on: Bacillus spizizenii; test: Ratio of MBC to MIC for Bacillus subtilis ATCC 6633

Cc1ccc(-c2ccc(-c3nc(C)sc3C)cc2)cc1
MFC [1]: 100 µg | MBC [2]: 100 µg | zone of inhibition at 200 µg/mL [3]: 21.1 mm | zone of inhibition at 200 µg/mL [4]: 21.3 mm | zone of inhibition at 200 µg/mL [5]: 24.2 mm | MFC [6]: >200 µg | MIC [7]: 100 µg | MIC [8]: 50 µg | MIC [9]: 25 µg | MBC [10]: 100 µg | zone of inhibition at 200 µg/mL [11]: 19.5 mm | zone of inhibition at 200 µg/mL [12]: 23.1 mm | MIC [13]: 12.5 µg | MBC [14]: >200 µg | MBC [15]: 100 µg | zone of inhibition at 200 µg/mL [16]: 19.7 mm | MIC [17]: 25 µg/mL (≈ 89.5 µM)

COc1ccc(-c2ccc(-c3nc(C)sc3C)cc2)cc1
MFC [1]: 50 µg | MBC [2]: 100 µg | zone of inhibition at 200 µg/mL [3]: 22.1 mm | zone of inhibition at 200 µg/mL [4]: 24.9 mm | zone of inhibition at 200 µg/mL [5]: 27.1 mm | MFC [6]: 100 µg | MIC [7]: 50 µg | MIC [8]: 25 µg | MIC [9]: 12.5 µg | MBC [10]: 25 µg | Ratio [18]: 2 | zone of inhibition at 200 µg/mL [11]: 21.6 mm | zone of inhibition at 200 µg/mL [12]: 25.5 mm | MIC [19]: 6.25 µg/mL (≈ 21.2 µM) | MIC [13]: 12.5 µg | Ratio [20]: 2 | MBC [14]: >200 µg | MBC [15]: 100 µg | zone of inhibition at 200 µg/mL [16]: 23.4 mm | MIC [17]: 25 µg/mL (≈ 84.6 µM)

COc1cccc(-c2ccc(-c3nc(C)sc3C)cc2)c1
zone of inhibition at 200 µg/mL [3]: 15.2 mm | zone of inhibition at 200 µg/mL [4]: 9.11 mm | zone of inhibition at 200 µg/mL [5]: 19.2 mm | zone of inhibition at 200 µg/mL [11]: 18.8 mm | zone of inhibition at 200 µg/mL [12]: 17.5 mm | zone of inhibition at 200 µg/mL [16]: 6.32 mm

COc1ccc(-c2ccc(-c3nc(C)sc3C)cc2)cc1OC
MFC [1]: 200 µg | MBC [2]: 100 µg | zone of inhibition at 200 µg/mL [3]: 22 mm | zone of inhibition at 200 µg/mL [4]: 24.2 mm | Ratio [21]: 2 | zone of inhibition at 200 µg/mL [5]: 25.6 mm | MFC [6]: 100 µg | MIC [7]: 25 µg | MIC [8]: 25 µg | MIC [9]: 25 µg | Ratio [22]: 2 | MBC [10]: 200 µg | zone of inhibition at 200 µg/mL [11]: 20.9 mm | zone of inhibition at 200 µg/mL [12]: 24.1 mm | MIC [19]: 12.5 µg/mL (≈ 38.4 µM) | MIC [13]: 50 µg | MBC [14]: 50 µg | MBC [15]: 100 µg | zone of inhibition at 200 µg/mL [16]: 22.5 mm

Cc1nc(-c2ccc(-c3ccc(C(F)(F)F)cc3)cc2)c(C)s1
zone of inhibition at 200 µg/mL [3]: 5.37 mm | zone of inhibition at 200 µg/mL [5]: 8.7 mm | zone of inhibition at 200 µg/mL [11]: 6.91 mm | zone of inhibition at 200 µg/mL [12]: 7.86 mm

Cc1nc(-c2ccc(-c3ccc(I)cc3)cc2)c(C)s1
zone of inhibition at 200 µg/mL [3]: 12.1 mm | zone of inhibition at 200 µg/mL [4]: 9.57 mm | zone of inhibition at 200 µg/mL [5]: 16.2 mm | zone of inhibition at 200 µg/mL [11]: 15.1 mm | zone of inhibition at 200 µg/mL [12]: 14.8 mm | zone of inhibition at 200 µg/mL [16]: 8 mm

Cc1nc(-c2ccc(-c3cccc(C=O)c3)cc2)c(C)s1
zone of inhibition at 200 µg/mL [3]: 6.65 mm | zone of inhibition at 200 µg/mL [4]: 6.29 mm | zone of inhibition at 200 µg/mL [5]: 9.56 mm | zone of inhibition at 200 µg/mL [11]: 7.39 mm | zone of inhibition at 200 µg/mL [12]: 8.02 mm | zone of inhibition at 200 µg/mL [16]: 3.92 mm

Cc1nc(-c2ccc(-c3ccc(CO)cc3)cc2)c(C)s1
Ratio [23]: >2 | MFC [1]: 100 µg | MBC [2]: 100 µg | zone of inhibition at 200 µg/mL [3]: 20 mm | zone of inhibition at 200 µg/mL [4]: 17.1 mm | Ratio [21]: >2 | Ratio [24]: >2 | zone of inhibition at 200 µg/mL [5]: 23.8 mm | MFC [6]: 200 µg | MIC [7]: 12.5 µg | MIC [8]: 100 µg | MIC [9]: 25 µg | Ratio [22]: >2 | MBC [10]: 100 µg | Ratio [18]: >2 | zone of inhibition at 200 µg/mL [11]: 17.6 mm | zone of inhibition at 200 µg/mL [12]: 21.6 mm | MIC [13]: 25 µg | Ratio [20]: >2 | MBC [14]: >200 µg | MBC [15]: >200 µg | zone of inhibition at 200 µg/mL [16]: 14.5 mm | MIC [17]: 25 µg/mL (≈ 84.6 µM)

Cc1nc(-c2ccc(-c3ccc(F)c(C)c3)cc2)c(C)s1
zone of inhibition at 200 µg/mL [3]: 14.6 mm | zone of inhibition at 200 µg/mL [4]: 5.63 mm | zone of inhibition at 200 µg/mL [5]: 18.1 mm | zone of inhibition at 200 µg/mL [11]: 15.2 mm | zone of inhibition at 200 µg/mL [12]: 16.4 mm

Cc1cc(C)c(-c2ccc(-c3nc(C)sc3C)cc2)c(C)c1
MFC [1]: 25 µg | MBC [2]: 50 µg | zone of inhibition at 200 µg/mL [3]: 24.6 mm | zone of inhibition at 200 µg/mL [4]: 27.8 mm | zone of inhibition at 200 µg/mL [5]: 28 mm | MFC [6]: 100 µg | MIC [7]: 25 µg | MIC [8]: 12.5 µg | MIC [9]: 6.25 µg | MBC [10]: 12.5 µg | Ratio [18]: 2 | zone of inhibition at 200 µg/mL [11]: 22.1 mm | zone of inhibition at 200 µg/mL [12]: 26.1 mm | MIC [19]: 6.25 µg/mL (≈ 20.3 µM) | MIC [13]: 6.25 µg | Ratio [20]: 2 | MBC [14]: 100 µg | MBC [15]: 50 µg | zone of inhibition at 200 µg/mL [16]: 25.2 mm | MIC [17]: 12.5 µg/mL (≈ 40.7 µM)

Cc1nc(-c2ccc(-c3ccc(O)cc3)cc2)c(C)s1
Ratio [23]: >2 | MFC [1]: 100 µg | MBC [2]: 200 µg | zone of inhibition at 200 µg/mL [3]: 17.7 mm | zone of inhibition at 200 µg/mL [4]: 15.3 mm | Ratio [21]: >2 | Ratio [24]: >2 | zone of inhibition at 200 µg/mL [5]: 21.1 mm | MFC [6]: 200 µg | MIC [7]: 25 µg | MIC [8]: 50 µg | MIC [9]: 50 µg | Ratio [22]: >2 | MBC [10]: >200 µg | Ratio [18]: >2 | zone of inhibition at 200 µg/mL [11]: 20 mm | zone of inhibition at 200 µg/mL [12]: 19.2 mm | MIC [13]: 25 µg | Ratio [20]: >2 | MBC [14]: 100 µg | MBC [15]: 200 µg | zone of inhibition at 200 µg/mL [16]: 13.6 mm | MIC [17]: 25 µg/mL (≈ 88.8 µM)

O=C(O)c1cn(C2CC2)c2cc(N3CCNCC3)c(F)cc2c1=O [CIPROFLOXACIN]
zone of inhibition at 200 µg/mL [3]: 25.5 mm | zone of inhibition at 200 µg/mL [5]: 29.8 mm | MIC [7]: 6.25 µg | zone of inhibition at 200 µg/mL [11]: 23.2 mm | zone of inhibition at 200 µg/mL [12]: 27 mm | MIC [19]: 6.25 µg/mL (≈ 18.9 µM) | MIC [13]: 6.25 µg

CC(=O)N1CCN(c2ccc(OCC3COC(Cn4ccnc4)(c4ccc(Cl)cc4Cl)O3)cc2)CC1 (stereo not given) [KETOCONAZOLE]
zone of inhibition at 200 µg/mL [4]: 28.4 mm | MIC [9]: 6.25 µg | zone of inhibition at 200 µg/mL [16]: 25.4 mm | MIC [17]: 12.5 µg/mL (≈ 23.5 µM)
